# Bioassay records (PubChem BioAssay)
# Compounds with a hit are over-represented: about 8.2% of the library has one in this group of screens.
# M1 ag: activates the M1 muscarinic receptor. CHO-M1 cells, Fluo-4 calcium fluorescence, agonist mode; active compounds read high. B-score at 10 µM. 3% of 64,000 active;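 active = fluorescence rise, raw or as B-score row- and column-corrected plate score, outside the 99.7% band of its plate's samples, either direction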
# SF1 activator: activates the human nuclear receptor SF-1; CHO-K1 Gal4-SF-1 LBD luciferase reporter; % increase over DMSO SF-1-specific signal; AID 522; Q13285; 1.9% of 65,000 active; activation, % at 10 µM;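 active = activation above the mean activation of all tested compounds plus 3 SD, cut at about 50% in these data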
#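 Assay system – CHO-K1 cells with Gal4–hSF-1 LBD chimera plus Gal4-driven luciferase · Quantity – 4,000 cells per well · Times – compound added 1 h post-seeding, 20 h exposure at 37 °C, 5% CO2 · Measured by – luciferase light emission · Benchmarks – DMSO and mock-transfected background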
# HePTP inhibitor: human HePTP phosphatase inhibition | P35236 | recombinant HePTP phosphatase activity, OD absorbance | inhibition, % at 20 µM | 0.64% of 110,000 active | AID 521; in the data active = inhibition above about 50%
# RORa activator: RORA (human) activation; CHO-K1 Gal4-RORA LBD luciferase reporter, luminescence; percent increase over mock-subtracted basal signal; 1.5% of 65,000 active; activation, % at 10 µM; AID 560;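 active = activation above the mean of all tested compounds plus 3 SD, cut at about 49% in these data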
# D1 mod: allosterically modulates the human D1 dopamine receptor | P21728 | HEK293 D1, CRE-luciferase, dopamine EC30 potentiation; actives deviate in either direction | B-score at 10 µM | 5.9% of 58,000 active | AID 641;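 active = luminescence count or its row- and column-corrected plate score outside the 99.7% band of the plate's sample wells, on either side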
# Target sequence (P21728 whole entry, looked up): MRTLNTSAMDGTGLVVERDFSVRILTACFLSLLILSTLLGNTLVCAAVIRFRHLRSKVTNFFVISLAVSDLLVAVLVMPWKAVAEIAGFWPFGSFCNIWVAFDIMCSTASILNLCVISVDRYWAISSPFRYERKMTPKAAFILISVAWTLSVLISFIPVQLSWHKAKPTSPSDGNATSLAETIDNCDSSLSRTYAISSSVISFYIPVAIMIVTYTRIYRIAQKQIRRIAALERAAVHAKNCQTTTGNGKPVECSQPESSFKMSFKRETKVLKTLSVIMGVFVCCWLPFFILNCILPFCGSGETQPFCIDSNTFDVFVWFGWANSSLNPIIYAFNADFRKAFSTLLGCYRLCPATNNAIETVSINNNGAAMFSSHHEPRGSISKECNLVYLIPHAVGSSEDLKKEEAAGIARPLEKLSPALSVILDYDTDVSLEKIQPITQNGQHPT
# M1 antag: antagonists of rat M1 muscarinic receptor; B-score at 10 µM; 3.4% of 64,000 active; AID 628; CHO-M1 cells, Fluo-4 calcium, ACh EC80 antagonist mode; active compounds read low; P08482;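 active = calcium fluorescence response, raw or row-and-column corrected B-score, differing from the plate sample mean either way at a set confidence level, mostly lower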
# M1 antag conf: M1 muscarinic receptor (rat) antagonism, confirmed; AID 677; 43% of 1,700 active; calcium response (max-min fluorescence) at 10 µM; CHO-M1 cells, Fluo-4 calcium, ACh EC80 antagonism; active compounds read low; shares compounds with M1 antag;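 active = calcium response below the same-plate mean of wells given acetylcholine alone at its 80%-effect dose, minus 3 SD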
# mGluR4 antag: mGluR4 (human) activity, M1 antagonist secondary assay; shares compounds with M1 antag; CHO-mGluR4 calcium flux, Fluo-4 fluorescence, glutamate EC80; active compounds read low; fluorescence response (max-min) at 10 µM; 0.9% of 1,700 active;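 active = fluorescence response below the plate's average for near-maximal glutamate wells, less 3 SD of those wells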;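 note: raw unnormalized fluorescence span taken in the window right after glutamate addition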
# Hits are given with their value; – = inactive; · = no result given.
SMILES,M1 ag,SF1 activator,HePTP inhibitor,RORa activator,D1 mod,M1 antag,M1 antag conf,mGluR4 antag
CCc1c(C(=O)NC2CCCC2)csc1C,–,–,–,–,–,-2.24,–,–
Cn1c2ccc(Br)cc2c2nc3cc4ccccc4cc3nc21,·,·,–,·,·,·,·,·
CC(C)CCn1c(SCC(=O)c2ccccc2)nc2c1c(=O)[nH]c(=O)n2C,–,–,·,–,–,–,·,·
COc1ccccc1-n1c(C)nnc1SCC(=O)Nc1cccc(C(C)=O)c1,–,–,–,–,–,-2.68,–,–
COc1ccc(S(=O)(=O)N(C)CC(=O)N2CCN(C)CC2)cc1C,–,–,–,–,–,-1.9,–,–
COc1ccc(N2C(=O)CSC23C(=O)N2CCCc4cccc3c42)cc1 (stereo not drawn),–,–,–,–,–,-16.9,28.3,–
CC(C)Sc1nc2c(cnn2-c2ccc(F)cc2)c(=O)[nH]1,–,–,–,–,·,–,·,·
CCCN1C(=O)/C(=C2\SC(=S)N(CCC(=O)O)C2=O)c2ccccc21,·,·,–,·,·,·,·,·
COc1cc(C(=O)Oc2ccc(Cl)cc2C)cc(OC)c1OC,·,·,–,·,·,·,·,·
COc1ccc(N2CCN(CCNC(=O)c3c(C)cc(=O)oc3C)CC2)cc1,–,–,–,–,–,-4.62,354,–
COC(=O)C1=C(C)N(c2ccc(OC)cc2)C(=O)/C1=C\c1ccc(O)c(OC)c1,·,·,–,·,·,·,·,·
Fc1ccc(CSc2nnc(-c3cccs3)o2)cc1,–,–,–,–,–,–,·,·
Cn1c(SC2C(=O)CC(C)(C)CC2=O)nnc1-c1ccco1,–,–,–,–,–,-12.3,–,–
COc1ccc(Cc2nnc(NC(=O)C3CCCO3)s2)cc1 (stereo not drawn),–,–,–,–,–,–,·,·
Cc1ccc(C)c(OCC(O)CN2CCCC(C)C2)c1 (stereo not drawn),·,·,–,·,·,·,·,·
C=CCOC(=O)Nc1ccc(Cl)cc1NC(=O)OCC=C,–,–,–,–,–,-3.79,–,–
O=C(C1CCCN(Cc2ccccc2Br)C1)N1CCCCC1 (stereo not drawn),–,–,–,–,–,-2.32,397,–
Cc1sc2nc(SCC(=O)NCc3ccco3)n(CCc3ccccc3)c(=O)c2c1C,–,–,–,–,–,–,·,·
CCOc1ccc(N2C(=O)/C(=C/c3ccc(-c4cc([N+](=O)[O-])ccc4Cl)o3)C(=O)NC2=S)cc1,·,·,–,·,·,·,·,·
CC(C)(C)C(=O)OCC1OC(n2cnc(C(N)=O)n2)C(O)C1O (stereo not drawn),–,–,–,–,·,-11,–,–
CCOc1cccc(OCCCCN2CCCCC2)c1,–,–,–,–,–,-3.07,329,–
CC(C)(O)C#CC#CCN1CCOCC1,–,–,–,–,–,-1.11,–,–
Cc1nc2ccccc2c(=O)n1CC(=O)N1CCOCC1,–,–,–,–,–,–,·,·
CSc1nc2ccccc2n1C(=O)NC1CCCCC1,–,–,–,–,–,-4.33,–,–
O=C(NCCO)c1scc2c1OCCO2,–,–,–,–,–,–,·,·
SMILES,M1 ag,SF1 activator,HePTP inhibitor,RORa activator,D1 mod,M1 antag,M1 antag conf,mGluR4 antag
CSC1=Nc2sc3c(c2C2=NCCN12)CC(C)(C)OC3,–,–,–,–,·,-4.6,–,–
CCN1C(=O)/C(=C\N2CCCc3ccccc32)SC1=S,–,–,–,–,–,–,·,·
COc1cc(C=C2C(=O)NC(=O)NC2=O)cc(Cl)c1OCCOc1ccc(C)c(C)c1,·,·,–,·,·,·,·,·
COc1ccc(/C(N)=C/C(=O)C(C)(C)C)cc1,–,–,–,–,·,-3.5,–,–
CCCCC(c1nnnn1Cc1ccco1)N1CCN(c2nc3ccccc3s2)CC1 (stereo not drawn),–,–,–,–,–,-3.3,–,–
CN(C)CCCOC(=O)C1c2ccccc2Oc2ccccc21,–,–,–,–,·,-12,22,–
COc1cc(C(=O)Oc2ccc(/C=N/NC(=O)COc3cccc4ccccc34)cc2)cc(OC)c1OC,·,·,–,·,·,·,·,·
Cc1c(CCC#N)c(N2CCCCC2)n2c(nc3ccccc32)c1C#N,–,–,–,–,–,–,·,·
CS(=O)(=O)N(Cc1ccc(C(=O)N2CCOCC2)cc1)c1ccccc1,·,·,–,·,·,·,·,·
COc1ccccc1CN1CCCC(C(=O)N(C)Cc2ccccc2)C1 (stereo not drawn),–,–,–,–,–,-3.76,513,–
CCc1nnc(SCC(=O)N2CCCc3ccccc32)nc1CC,–,–,–,–,–,-3.34,–,–
Cc1nc2c(o1)CCc1ccccc1C2N1CCN(C)CC1 (stereo not drawn),–,–,–,–,·,-14.7,20.1,–
COC(=O)c1ccc(COc2cccc(OC)c2)o1,–,–,–,–,–,-2.38,–,–
CCn1c(CSc2ncccn2)nnc1SCC(=O)N1CCc2ccccc21,–,–,–,–,–,-5.44,–,–
O=C(Nc1ccc(S(=O)(=O)Nc2nccs2)cc1)C1CCCCC1,–,–,–,–,·,-13.3,–,–
O=C(CNc1ccccc1Cl)c1ccc([N+](=O)[O-])cc1,·,·,–,·,·,·,·,·
COc1cccc(OCCCCN2CCCCC2)c1,–,–,–,–,–,-1.16,280,–
CS(=O)(=O)Nc1ccccc1C(=O)Nc1cccc(Cl)c1,–,–,–,–,–,-2.48,–,–
COC(=O)CCC(=O)NNC(=O)c1ccc(Cl)cc1Cl,·,·,–,·,·,·,·,·
CSc1ccc(S(=O)(=O)N(CC(=O)N2CCN(c3ccccc3)CC2)c2ccc(C)cc2)cc1,·,·,–,·,·,·,·,·
O=C(Cc1ccccc1)Nc1ccc(-c2nc3ccccc3[nH]2)cc1,·,·,–,·,·,·,·,·
Cc1ccc(NC(=O)c2ccco2)c(NC(=O)c2cccs2)c1,–,–,–,–,–,-3.89,–,–
